Article PMC6260803 (Angewandte Chemie (International ed. in English), 2015)
Residues, ends and D or L forms follow the SMILES beside them. *: point of attachment. X1 = O=C(CO[C@H]1O[C@H](CO)[C@@H](O)[C@H](O)[C@@H]1O)*

Columns and labels:
griffithsin (GRFT) = griffithsin (GRFT) (Griffithsia sp., UniProt P84801); format: binding
immobilized GRFT = immobilized GRFT (Griffithsia sp., UniProt P84801); assay: SPR analysis of binding to immobilized GRFT; details: run in triplicate; for dissociation rate (koff) from GRFT (in words) / association rate (kon) to GRFT (in words): SPR, immobilized GRFT; for binding response to immobilized GRFT (in words): SPR sensorgrams
Method in brief: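 Glycopeptide high-mannose mimetics with varied mannose valency and spacing were passed over immobilized griffithsin, with a nonglycosylated peptide as negative control. Runs were in triplicate. Sensorgrams and Langmuir binding curves were generated, and association and dissociation rates were assessed from the sensorgrams.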

[1] = isothermal titration calorimetry, binding to GRFT, value ± spread

Chain of griffithsin (GRFT) (P84801 whole entry): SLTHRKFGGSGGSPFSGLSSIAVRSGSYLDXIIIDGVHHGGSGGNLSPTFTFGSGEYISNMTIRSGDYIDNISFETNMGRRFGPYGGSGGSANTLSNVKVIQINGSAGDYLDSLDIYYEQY
Chain of immobilized GRFT (P84801 whole entry): as above

Compound: CC(=O)N[C@@H](CCCCNC(=O)CO[C@H]1O[C@H](CO)[C@@H](O)[C@H](O)[C@@H]1O)C(=O)NCC(=O)NCC(=O)N[C@@H](CCCCNC(=O)CO[C@H]1O[C@H](CO)[C@@H](O)[C@H](O)[C@@H]1O)C(=O)NCC(=O)NCC(=O)N[C@@H](CCCCNC(=O)CO[C@H]1O[C@H](CO)[C@@H](O)[C@H](O)[C@@H]1O)C(N)=O [Compound 5] (Ac-K(X1)GGK(X1)GGK(X1)-NH2; N-terminus and C-terminus assumed)
- n (stoichiometry of binding) (griffithsin (GRFT); [1]): 1.16 ± 0.25

Compound: NC(=O)[C@H](CCCCNC(=O)[C@H](CCCCNC(=O)CNC(=O)CO[C@H]1O[C@H](CO)[C@@H](O)[C@H](O)[C@@H]1O)NC(=O)CNC(=O)CO[C@H]1O[C@H](CO)[C@@H](O)[C@H](O)[C@@H]1O)NC(=O)[C@H](CCCCNC(=O)CNC(=O)CO[C@H]1O[C@H](CO)[C@@H](O)[C@H](O)[C@@H]1O)NC(=O)CNC(=O)CO[C@H]1O[C@H](CO)[C@@H](O)[C@H](O)[C@@H]1O [Compound 12]
- stoichiometry of binding to GRFT (rounded, as stated in text) (griffithsin (GRFT); ITC): 1
- Kd lower compared to glycopeptides 10 and 11 (griffithsin (GRFT); ITC, Kd of 12 versus 10 and 11): approximately 30 fold
- n (stoichiometry of binding) (griffithsin (GRFT); [1]): 1.08 ± 0.08

Compound: CC(=O)N[C@@H]1[C@@H](O)[C@H](O[C@@H]2O[C@H](CO)[C@@H](O[C@@H]3O[C@H](CO[C@H]4O[C@H](CO[C@H]5O[C@H](CO)[C@@H](O)[C@H](O)[C@@H]5O[C@H]5O[C@H](CO)[C@@H](O)[C@H](O)[C@@H]5O)[C@@H](O)[C@H](O[C@H]5O[C@H](CO)[C@@H](O)[C@H](O)[C@@H]5O[C@H]5O[C@H](CO)[C@@H](O)[C@H](O)[C@@H]5O)[C@@H]4O)[C@@H](O)[C@H](O[C@H]4O[C@H](CO)[C@@H](O)[C@H](O)[C@@H]4O[C@H]4O[C@H](CO)[C@@H](O)[C@H](O)[C@@H]4O[C@H]4O[C@H](CO)[C@@H](O)[C@H](O)[C@@H]4O)[C@@H]3O)[C@H](O)[C@H]2NC(C)=O)[C@@H](CO)O[C@H]1NC(=O)C[C@H](N)C(=O)O [Compound 14, Man9GlcNAc2Asn, reference compound]
- Kd (griffithsin (GRFT); [1]): 540 ± 270 nM
- n (stoichiometry of binding) (griffithsin (GRFT); [1]): 1.39 ± 0.12
- dissociation rate (koff) from GRFT (in words) (immobilized GRFT): slower koff rate than nonamannoside 13

Compound: chitobiose [reference compound]
- binding response to immobilized GRFT (in words) (immobilized GRFT): Negligible binding

Compound: CC(=O)N[C@@H](CCCCNC(=O)CO[C@H]1O[C@H](CO)[C@@H](O)[C@H](O)[C@@H]1O)C(=O)NCC(=O)N[C@@H](CCCCNC(=O)CO[C@H]1O[C@H](CO)[C@@H](O)[C@H](O)[C@@H]1O)C(=O)NCC(=O)N[C@@H](CCCCNC(=O)CO[C@H]1O[C@H](CO)[C@@H](O)[C@H](O)[C@@H]1O)C(N)=O [Compound 2]
- stoichiometry of binding to GRFT (rounded, as stated in text) (griffithsin (GRFT); ITC): 1
- n (stoichiometry of binding) (griffithsin (GRFT); [1]): 0.96 ± 0.24

Compound: NC(=O)[C@H](CCCCNC(=O)CNC(=O)[C@H](CCCCNC(=O)CO[C@H]1O[C@H](CO)[C@@H](O)[C@H](O)[C@@H]1O)NC(=O)CO[C@H]1O[C@H](CO)[C@@H](O)[C@H](O)[C@@H]1O)NC(=O)CNC(=O)[C@H](CCCCNC(=O)CO[C@H]1O[C@H](CO)[C@@H](O)[C@H](O)[C@@H]1O)NC(=O)CO[C@H]1O[C@H](CO)[C@@H](O)[C@H](O)[C@@H]1O [Compound 11]
- stoichiometry of binding to GRFT (rounded, as stated in text) (griffithsin (GRFT); ITC): 1.5
- n (stoichiometry of binding) (griffithsin (GRFT); [1]): 1.45 ± 0.12
- association rate (kon) to GRFT (in words) (immobilized GRFT): slower kon rates
- dissociation rate (koff) from GRFT (in words) (immobilized GRFT): very slow koff rates

Compound: NC(=O)[C@H](CCCCNC(=O)[C@H](CCCCNC(=O)CO[C@H]1O[C@H](CO)[C@@H](O)[C@H](O)[C@@H]1O)NC(=O)CO[C@H]1O[C@H](CO)[C@@H](O)[C@H](O)[C@@H]1O)NC(=O)[C@H](CCCCNC(=O)CO[C@H]1O[C@H](CO)[C@@H](O)[C@H](O)[C@@H]1O)NC(=O)CO[C@H]1O[C@H](CO)[C@@H](O)[C@H](O)[C@@H]1O [Compound 10]
- stoichiometry of binding to GRFT (rounded, as stated in text) (griffithsin (GRFT); ITC): 2
- n (stoichiometry of binding) (griffithsin (GRFT); [1]): 1.96 ± 0.09
- association rate (kon) to GRFT (in words) (immobilized GRFT): slower kon rates
- dissociation rate (koff) from GRFT (in words) (immobilized GRFT): very slow koff rates

Compound: CC(=O)N[C@@H](CCCCNC(=O)CO[C@H]1O[C@H](CO)[C@@H](O)[C@H](O)[C@@H]1O)C(=O)NCC(=O)N[C@@H](CCCCNC(=O)CO[C@H]1O[C@H](CO)[C@@H](O)[C@H](O)[C@@H]1O)C(=O)NCC(=O)N[C@@H](CCCCNC(=O)CO[C@H]1O[C@H](CO)[C@@H](O)[C@H](O)[C@@H]1O)C(=O)NCC(=O)N[C@@H](CCCCNC(=O)CO[C@H]1O[C@H](CO)[C@@H](O)[C@H](O)[C@@H]1O)C(=O)NCC(=O)N[C@@H](CCCCNC(=O)CO[C@H]1O[C@H](CO)[C@@H](O)[C@H](O)[C@@H]1O)C(=O)NCC(=O)N[C@@H](CCCCNC(=O)CO[C@H]1O[C@H](CO)[C@@H](O)[C@H](O)[C@@H]1O)C(N)=O [Compound 4]
- stoichiometry of binding to GRFT (rounded, as stated in text) (griffithsin (GRFT); ITC): 0.5
- n (stoichiometry of binding) (griffithsin (GRFT); [1]): 0.52 ± 0.05
- dissociation rate (koff) from GRFT (in words) (immobilized GRFT): significantly slower rate than Km3G1 and Km4G1

Compound: CC(=O)N[C@@H](CCCCNC(=O)CO[C@H]1O[C@H](CO)[C@@H](O)[C@H](O)[C@@H]1O)C(=O)NCC(=O)N[C@@H](CCCCNC(=O)CO[C@H]1O[C@H](CO)[C@@H](O)[C@H](O)[C@@H]1O)C(N)=O [Compound 1]
- n (stoichiometry of binding) (griffithsin (GRFT); [1]): 1.56 ± 0.01
- binding response to immobilized GRFT (in words) (immobilized GRFT): weakest response of any of the glycopeptides

Compound: CC(=O)N[C@@H](CCCCNC(=O)CO[C@H]1O[C@H](CO)[C@@H](O)[C@H](O)[C@@H]1O)C(=O)NCC(=O)N[C@@H](CCCCNC(=O)CO[C@H]1O[C@H](CO)[C@@H](O)[C@H](O)[C@@H]1O)C(=O)NCC(=O)N[C@@H](CCCCNC(=O)CO[C@H]1O[C@H](CO)[C@@H](O)[C@H](O)[C@@H]1O)C(=O)NCC(=O)N[C@@H](CCCCNC(=O)CO[C@H]1O[C@H](CO)[C@@H](O)[C@H](O)[C@@H]1O)C(N)=O [Compound 3]
- n (stoichiometry of binding) (griffithsin (GRFT); [1]): 0.68 ± 0.03

Compound: CC(=O)N[C@@H](CCCCNC(=O)CO[C@H]1O[C@H](CO)[C@@H](O)[C@H](O)[C@@H]1O)C(=O)N[C@@H](CCCCNC(=O)CO[C@H]1O[C@H](CO)[C@@H](O)[C@H](O)[C@@H]1O)C(=O)N[C@@H](CCCCNC(=O)CO[C@H]1O[C@H](CO)[C@@H](O)[C@H](O)[C@@H]1O)C(N)=O [Compound 6]
- n (stoichiometry of binding) (griffithsin (GRFT); [1]): 0.98 ± 0.11

Compound: CC(=O)N[C@@H](CNC(=O)CO[C@H]1O[C@H](CO)[C@@H](O)[C@H](O)[C@@H]1O)C(=O)N[C@@H](CNC(=O)CO[C@H]1O[C@H](CO)[C@@H](O)[C@H](O)[C@@H]1O)C(=O)N[C@@H](CNC(=O)CO[C@H]1O[C@H](CO)[C@@H](O)[C@H](O)[C@@H]1O)C(N)=O [Compound 8]
- stoichiometry of binding to GRFT (rounded, as stated in text) (griffithsin (GRFT); ITC): 1.5
- n (stoichiometry of binding) (griffithsin (GRFT); [1]): 1.38 ± 0.17
- dissociation rate (koff) from GRFT (in words) (immobilized GRFT): by far the slowest dissociation rate

Compound: pentamannoside [reference compound]
- binding response to immobilized GRFT (in words) (immobilized GRFT): Negligible binding

Compound: CC(=O)N[C@@H](CCCNC(=O)CO[C@H]1O[C@H](CO)[C@@H](O)[C@H](O)[C@@H]1O)C(=O)N[C@@H](CCCNC(=O)CO[C@H]1O[C@H](CO)[C@@H](O)[C@H](O)[C@@H]1O)C(=O)N[C@@H](CCCNC(=O)CO[C@H]1O[C@H](CO)[C@@H](O)[C@H](O)[C@@H]1O)C(N)=O [Compound 7]
- stoichiometry of binding to GRFT (rounded, as stated in text) (griffithsin (GRFT); ITC): 1
- n (stoichiometry of binding) (griffithsin (GRFT); [1]): 0.94 ± 0.19
